Tests used:
[1] = molecular target: T1, Amine oxidase [flavin-containing] A (Homo sapiens, UniProt P21397); assay: Inhibition of human recombinant MAO-A expressed in baculovirus-infected insect cells after 1 hr by two-step bioluminescent assay
T1 sequence (P21397 whole entry): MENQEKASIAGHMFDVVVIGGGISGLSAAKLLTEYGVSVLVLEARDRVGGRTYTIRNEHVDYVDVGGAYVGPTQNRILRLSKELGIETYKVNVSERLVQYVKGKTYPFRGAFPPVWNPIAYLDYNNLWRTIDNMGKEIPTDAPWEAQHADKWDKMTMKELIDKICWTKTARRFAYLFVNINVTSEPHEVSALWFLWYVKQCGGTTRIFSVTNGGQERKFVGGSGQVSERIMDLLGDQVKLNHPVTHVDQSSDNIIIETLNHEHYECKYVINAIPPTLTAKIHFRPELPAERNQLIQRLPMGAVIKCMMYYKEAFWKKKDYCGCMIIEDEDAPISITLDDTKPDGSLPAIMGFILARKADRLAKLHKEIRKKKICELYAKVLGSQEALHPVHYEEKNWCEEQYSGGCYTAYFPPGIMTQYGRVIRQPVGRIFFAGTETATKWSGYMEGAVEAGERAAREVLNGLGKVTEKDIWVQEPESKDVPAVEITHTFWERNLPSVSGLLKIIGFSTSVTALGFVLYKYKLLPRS

[2] = molecular target: T2, Amine oxidase [flavin-containing] B (Homo sapiens, UniProt P27338); assay: (§1) Inhibition of human recombinant MAO-B expressed in baculovirus-infected insect cells at 1 uM after 1 hr by two-step bioluminescent assay; details: 1 h, 1 µM
T2 sequence (P27338 whole entry): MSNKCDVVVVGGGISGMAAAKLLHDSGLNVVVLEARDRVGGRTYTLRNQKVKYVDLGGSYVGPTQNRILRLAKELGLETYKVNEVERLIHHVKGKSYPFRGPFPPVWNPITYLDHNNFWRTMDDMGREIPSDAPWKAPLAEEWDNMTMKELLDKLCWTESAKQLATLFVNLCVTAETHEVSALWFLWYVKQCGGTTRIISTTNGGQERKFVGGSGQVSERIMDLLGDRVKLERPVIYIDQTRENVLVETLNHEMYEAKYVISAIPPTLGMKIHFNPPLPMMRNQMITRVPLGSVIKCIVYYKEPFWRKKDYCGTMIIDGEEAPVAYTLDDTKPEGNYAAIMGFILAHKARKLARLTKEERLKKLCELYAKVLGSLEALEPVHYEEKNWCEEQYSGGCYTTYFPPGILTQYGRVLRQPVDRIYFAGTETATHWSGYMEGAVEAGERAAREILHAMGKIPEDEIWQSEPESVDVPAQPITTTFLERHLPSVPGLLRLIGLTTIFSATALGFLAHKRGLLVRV
Outline: (§2)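 Recombinant human MAO-B from baculovirus-infected insect cell microsomes (0.5 U/mg final) preincubated 2 min 30 s with compound, then luminogenic substrate at 15 µM final, 1 h at 37 °C. Luciferin detection reagent stops the reaction and luminescence is read after 20 min. Hepes 100 mM pH 7.5, 5% glycerol, 12.5% DMSO. Tested in triplicate; % inhibition from signal relative to no-compound control.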

[3] = molecular target: T2, Amine oxidase [flavin-containing] B; assay: Inhibition of human recombinant MAO-B expressed in baculovirus-infected insect cells after 1 hr by two-step bioluminescent assay
Outline: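 Recombinant human MAO-B microsomes from baculovirus-infected insect cells, 0.5 U/mg final. Enzyme preincubated with compound 2 min 30 s at 37 °C, then luminogenic luciferin-derivative substrate added (15 µM final). Luciferin detection reagent stops the reaction; luminescence read 20 min later. Buffer 100 mM Hepes pH 7.5 with 5% glycerol, DMSO 12.5% final. Screened at 10 and 1 µM in triplicate; IC50 from sigmoidal fit.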

[4] = molecular target: T3, MAO-B (amine oxidase [flavin-containing] B) (Homo sapiens, UniProt P27338); assay: as §1; outline: as §2
T3 sequence (P27338 whole entry): T2 sequence (P27338 whole entry)

| SMILES | Ki [1] [nM] | inhibition (INH) [2] | Ki [3] [nM] | inhibition at 1 h, 1 µM [4] [%] |
| --- | --- | --- | --- | --- |
| Cc1nccc2c1[nH]c1cc(OCc3cccnc3)ccc12 | 24.9 | Not Active | – | – |
| Cc1nccc2c1[nH]c1cc(OCC3CCCCC3)ccc12 | 4.3 | – | 222 | – |
| COc1ccc2c(c1)[nH]c1c(C)nccc12 [HARMINE] | – | – | 121000 | – |
| Cc1nccc2c1[nH]c1cc(OCC(C)C)ccc12 | 3.9 | – | – | 14 |
| COCCOc1ccc2c(c1)[nH]c1c(C)nccc12 | 29.5 | Not Active | – | – |
| C=CCOc1ccc2c(c1)[nH]c1c(C)nccc12 | 5 | Not Active | – | – |
| Cc1nccc2c1[nH]c1cc(OCCCC(F)(F)F)ccc12 | 3.6 | – | – | 24 |
| Cc1nccc2c1[nH]c1cc(OCc3ccccc3)ccc12 | 12.6 | – | – | 42 |
| Cc1nccc2c1[nH]c1cc(OCc3ccccn3)ccc12 | 500 | Not Active | – | – |
| Cc1nccc2c1[nH]c1cc(OCc3ccc4ccccc4c3)ccc12 | 100 | Not Active | – | – |
| Cc1nccc2c1[nH]c1cc(OCc3ccncc3)ccc12 | 35.4 | Not Active | – | – |

Further lines, with some results ahead:

| Ki [1] [nM] | inhibition (INH) [2] | SMILES | Ki [3] [nM] | inhibition at 1 h, 1 µM [4] [%] |
| --- | --- | --- | --- | --- |
| 28.4 | Not Active | Cc1nccc2c1[nH]c1cc(OCCO)ccc12 | – | – |
| 1020 | Not Active | Cc1nccc2c1[nH]c1cc(OCCN(C)C)ccc12 | – | – |
| 684 | Not Active | Cc1nccc2c1[nH]c1cc(OCCCN(C)C)ccc12 | – | – |
| 5 | – | Cc1nccc2c1[nH]c1cc(OCCc3ccccc3)ccc12 | – | 39 |
| 256 | Not Active | Cc1nccc2c1[nH]c1cc(OCCN3CCOCC3)ccc12 | – | – |

Source: ChEMBL document CHEMBL1641453, “Synthesis and evaluation of β-carboline derivatives as potential monoamine oxidase inhibitors” (Bioorg Med Chem, 2011)
